Calls of active or inactive are those of the source. No cut-off for these calls is given here.
Key:
Homo sapiens [1] = species: Homo sapiens; experiment: Inhibition of colchicine binding to tubulin (unknown origin) up to 15 uM pretreated for 1 hr followed by colchicine addition by spectrofluorometric method
How it was run: (§1)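 Tubulin preincubated 1 h at 37 °C with test agent (0, 1.6, 5, 15 μM), then colchicine added to a final 5 μM. Fluorescence read at excitation 365 nm and emission 435 nm, with buffer blank subtracted. Value is F/F0 × 100%, where F0 is fluorescence of the colchicine–tubulin complex without competitor.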

A549 = experiment: Cytotoxicity against human A549 cells after 72 hrs by MTT assay; format: functional, cell-based; details: A549, 72 h
How it was run: (§2)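 Cells grown in MEM with 10% FBS; about 4×10^3 cells per well, preincubated 24 h at 37 °C in 5% CO₂, then exposed to compounds for 72 h. MTT at a […] added for 4 h at 37 °C. Formazan dissolved in DMSO; absorbance read at 492 nm against 630 nm reference. Three runs per line; IC50 reported as mean ± SD.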

SMMC-7721 = experiment: Cytotoxicity against human SMMC7721 cells after 72 hrs by MTT assay; format: functional, cell-based; details: SMMC-7721, 72 h; how it was run: as §2
MKN-45 = experiment: Cytotoxicity against human MKN45 cells after 72 hrs by MTT assay; format: functional, cell-based; details: MKN-45, 72 h; how it was run: as §2
NCI-H460 = experiment: Cytotoxicity against human NCI-H460 cells after 72 hrs by MTT assay; format: functional, cell-based; details: NCI-H460, 72 h; how it was run: as §2
HT-29 [2] = experiment: Cytotoxicity against human HT-29 cells after 72 hrs by MTT assay; format: functional, cell-based; details: HT-29, 72 h; how it was run: as §2
Homo sapiens [3] = species: Homo sapiens; experiment: Inhibition of tubulin polymerization in human HT-29 cells assessed as abnormal microtubule network formation at 20 nM after 24 hrs by DAPI staining based immunofluorescence microscopic analysis; format: cell-based
How it was run: (§3)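 HT-29 seeded at 1×10^4 per well, grown 24 h, then treated 24 h; controls received medium. Fixed in 4% formaldehyde/PBS (30 min, −20 °C), permeabilized with 0.2% Triton X-100, and blocked with 5% BSA. Stained with anti-α-tubulin (1:100, overnight, 4 °C), then FITC anti-mouse secondary (1:100, 2 h, 37 °C). DAPI counterstain; imaged by fluorescence microscopy.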

Homo sapiens [4] = species: Homo sapiens; experiment: Inhibition of tubulin polymerization in human HT-29 cells assessed as microtubule disruption by measuring scattered short microtubule fragment in cytoplasm at 20 nM after 24 hrs by DAPI staining based immunofluorescence microscopic analysis; format: cell-based; how it was run: as §3
HT-29 [5] = experiment: Potency index, ratio of crolibulin IC50 to test compound IC50 for human HT-29 cells; format: functional
Homo sapiens [6] = species: Homo sapiens; experiment: Inhibition of tubulin polymerization in human HT-29 cells assessed as abnormal microtubule network formation at 88 nM after 24 hrs by DAPI staining based immunofluorescence microscopic analysis; format: cell-based; how it was run: as §3
HT-29 [7] = experiment: Potency index, ratio of CA-4 IC50 to test compound IC50 for human HT-29 cells; format: functional
Homo sapiens [8] = species: Homo sapiens; experiment: Inhibition of colchicine binding to tubulin (unknown origin) pretreated for 1 hr followed by colchicine addition by spectrofluorometric method; how it was run: as §1
Homo sapiens [9] = species: Homo sapiens; experiment: Inhibition of tubulin polymerization in human HT-29 cells assessed as microtubule disruption by measuring scattered short microtubule fragment in cytoplasm at 88 nM after 24 hrs by DAPI staining based immunofluorescence microscopic analysis; format: cell-based; how it was run: as §3

Compound	inhibition (Homo sapiens [1])	IC50 (A549) [nM]	IC50 (SMMC-7721) [µM]	IC50 (MKN-45) [µM]	IC50 (NCI-H460) [nM]	IC50 (HT-29 [2]) [nM]	inhibition (Homo sapiens [3])	inhibition (Homo sapiens [4])	Ratio IC50 (HT-29 [5])	inhibition (Homo sapiens [6])	Ratio IC50 (HT-29 [7])	inhibition (Homo sapiens [8])	inhibition (Homo sapiens [9])
CC(=O)O[C@H]1C(=O)[C@@]2(C)[C@H]([C@H](OC(=O)c3ccccc3)[C@]3(O)C[C@H](OC(=O)[C@H](O)[C@@H](NC(=O)c4ccccc4)c4ccccc4)C(C)=C1C3(C)C)[C@]1(OC(C)=O)CO[C@@H]1C[C@@H]2O	inactive												
CNCc1cnc2c(C#N)c(-c3ccc(OC)c(OC)c3OC)cc(-c3ccc(F)cc3)n12		710	4.42	3.04	1880	830							
N#Cc1c(-c2ccc(F)cc2F)cc(-c2c[nH]c3ccccc23)n2cc(CN3CCOCC3)nc12		3330	12.8	7.86	190	2700							
COc1ccc(-c2cc(-c3ccc(F)cc3F)n3c(CN(C)C)cnc3c2C#N)c(OC)c1OC		1980	6.48	9.08	200	230							
COc1ccc(-c2cc(-c3ccc(F)cc3F)n3c(CN4CCOCC4)cnc3c2C#N)c(OC)c1OC		1150	3.2	2.38	80	470							
N#Cc1c(-c2ccc(F)cc2F)cc(-c2c[nH]c3ccccc23)n2cc(CNC3CC3)nc12		9660	6.8	3.68	280	40							
COc1ccc(/C=C\c2cc(OC)c(OC)c(OC)c2)cc1O [COMBRETASTATIN A4]	Active	430	1.92	0.11	80	50	Active	Active					
CN1CCN(Cc2cn3c(-c4c[nH]c5ccccc45)cc(-c4ccc(F)cc4F)c(C#N)c3n2)CC1		920	3.82	2.71	170	110							
COc1cc(-c2cc(-c3ccc(F)cc3F)n3c(CN(C)C)cnc3c2C#N)cc(OC)c1OC		31000	62.5	14	670	360							
COc1ccc(-c2cc(-c3ccc(F)cc3)n3c(CN4CCOCC4)cnc3c2C#N)c(OC)c1OC		3560	4.03	10.5	9750	1030							
CNCc1cn2c(-c3c[nH]c4ccccc34)cc(-c3ccc(F)cc3F)c(C#N)c2n1		8900	16.2	18.2	200	160							
CN(C)Cc1cn2c(-c3c[nH]c4ccccc34)cc(-c3ccc(F)cc3F)c(C#N)c2n1		1120	5.3	1.34	190	60							
CCN(CC)Cc1cn2c(-c3c[nH]c4ccccc34)cc(-c3ccc(F)cc3F)c(C#N)c2n1		80	1.92	3.22	110	20							
COc1ccc(-c2cc(-c3ccc(F)cc3)n3c(CN4CCN(C)CC4)cnc3c2C#N)c(OC)c1OC		12400	24.6	5.48	3890	2040							
COc1ccc(-c2cc(-c3ccc(F)cc3F)n3c(CN4CCC(C)CC4)cnc3c2C#N)c(OC)c1OC		1460	3.48	1.68	60	140							
CNCc1cn2c(-c3c[nH]c4ccccc34)cc(-c3ccc(F)cc3Cl)c(C#N)c2n1		1040	5.66	2.44	250	120							
COc1ccc(-c2cc(-c3ccc(F)cc3F)n3c(CN4CCCC4)cnc3c2C#N)c(OC)c1OC		800	2.38	7.26	60	1340							

Compound	inhibition (Homo sapiens [1])	IC50 (A549) [nM]	IC50 (SMMC-7721) [µM]	IC50 (MKN-45) [µM]	IC50 (NCI-H460) [nM]	IC50 (HT-29 [2]) [nM]	inhibition (Homo sapiens [3])	inhibition (Homo sapiens [4])	Ratio IC50 (HT-29 [5])	inhibition (Homo sapiens [6])	Ratio IC50 (HT-29 [7])	inhibition (Homo sapiens [8])	inhibition (Homo sapiens [9])
N#Cc1c(-c2ccc(F)cc2Cl)cc(-c2c[nH]c3ccccc23)n2cc(CNC3CCCCC3)nc12		2530	4.88	3.68	80	20							
CCN(CC)Cc1cnc2c(C#N)c(-c3ccc(OC)c(OC)c3OC)cc(-c3ccc(F)cc3F)n12		1040	1.31	6.79	60	210							
CC(C)NCc1cn2c(-c3c[nH]c4ccccc34)cc(-c3ccc(F)cc3F)c(C#N)c2n1		1920	6.54	3.34	180	80							
CNCc1cnc2c(C#N)c(-c3ccc(OC)c(OC)c3OC)cc(-c3ccc(F)cc3F)n12		130	1.17	2.7	20	70							
CCNCc1cnc2c(C#N)c(-c3ccc(OC)c(OC)c3OC)cc(-c3ccc(F)cc3)n12		3240	6.02	7.88	4540	910							
CN1CCN(Cc2cn3c(-c4c[nH]c5ccccc45)cc(-c4ccc(F)cc4Cl)c(C#N)c3n2)CC1		1550	7.12	3.62	220	140							
COc1ccc(-c2cc(-c3ccc(F)cc3)n3c(CN4CCCC4)cnc3c2C#N)c(OC)c1OC		1330	5.12	5.84	15600	1950							
N#Cc1c(-c2ccc(F)cc2F)cc(-c2c[nH]c3ccccc23)n2cc(CN3CCCC3)nc12		1030	5.04	0.48	50	40							
CCN(CC)Cc1cnc2c(C#N)c(-c3cc(OC)c(OC)c(OC)c3)cc(-c3ccc(F)cc3F)n12		> 100000	> 100	40.6	760	3510							
CCNCc1cn2c(-c3c[nH]c4ccccc34)cc(-c3ccc(F)cc3F)c(C#N)c2n1		920	6.12	2.77	150	50							
CC1CCN(Cc2cn3c(-c4c[nH]c5ccccc45)cc(-c4ccc(F)cc4F)c(C#N)c3n2)CC1		3640	3.55	2.62	200	10							
COc1ccc(-c2cc(-c3ccc(F)cc3)n3c(CN(C)C)cnc3c2C#N)c(OC)c1OC		670	3.02	6.99	9330	800							
CCN(CC)Cc1cnc2c(C#N)c(-c3ccc(OC)c(OC)c3OC)cc(-c3ccc(F)cc3)n12		1970	6.91	23.4	3080	3010							
N#Cc1c(-c2ccc(F)cc2F)cc(-c2c[nH]c3ccccc23)n2cc(CNC3CCCCC3)nc12		540	5.6	2.4	40	10			52	Active	5	Dose-dependent effect	Active
COc1cc(-c2cc(-c3ccc(F)cc3F)n3c(CN4CCCC4)cnc3c2C#N)cc(OC)c1OC		1200	2.93	11.6	130	700							
CCNCc1cnc2c(C#N)c(-c3ccc(OC)c(OC)c3OC)cc(-c3ccc(F)cc3F)n12		170	1.32	3.52	30	90							

— ChEMBL document CHEMBL4052675, “Synthesis, biological evaluation and molecular modeling of imidazo[1,2-a]pyridine derivatives as potent antitubulin agents” (Bioorg Med Chem, 2017)
